Source: ChEMBL document CHEMBL1156036, “A class of novel N-(3S-1,2,3,4-tetrahydroisoquinoline-3-carbonyl)-L-amino acid derivatives: their synthesis, anti-thrombotic activity evaluation, and 3D QSAR analysis” (Eur J Med Chem, 2009)
pIC50: −log10 of the molar value. Square brackets hold non-standard residues; d marks the D form. Peptide text beside a SMILES is read from it. Tic = O=C(O)[C@@H]1Cc2ccccc2CN1

What was measured:
Assay type in all cases: functional
Rattus norvegicus [1] = test: Antithrombotic activity in Wistar rat assessed as reduction of wet thrombus weight at 15 umol/kg, po after 15 mins
[2] = Antiplatelet aggregatory activity in pig […] assessed as inhibition of thrombin-induced platelet aggregation; details: Sus scrofa
Procedure, shortened: (§1)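 Pig blood spun 1000g 10 min for platelet-rich plasma, then 1500g 10 min for platelet-poor plasma; platelets adjusted to 2×10^8/ml with autologous PPP. Test agent in NS (final 100 to 0.001 μM) added to 0.5 ml plasma, then inducer in NS: PAF 0.1 μM, ADP 10 μM, AA 350 μM or thrombin 0.1 U/ml (final). Optical aggregometry, 37 °C, 5 min, six tubes.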

[3] = Antiplatelet aggregatory activity in pig […] assessed as inhibition of platelet-activating factor-induced platelet aggregation; details: Sus scrofa; procedure, shortened: as §1
Rattus norvegicus [4] = test: Antithrombotic activity in Wistar rat assessed as reduction of wet thrombus weight at 15 umol/kg, iv after 15 mins
Procedure, shortened: (§2)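 Male Wistar rats, 250-300 g, given agent dissolved in NS (kept on ice) intravenously; Aspirin 15 μmol/kg as reference, NS as vehicle. Pentobarbital sodium 80.0 mg/kg i.p. Arteriovenous shunt from right carotid artery to left jugular vein via polyethylene tube containing a thread; blood flowed 15 min; wet thrombus weighed, n = 12, mean ± SD.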

[5] = Antiplatelet aggregatory activity in pig […] assessed as inhibition of ADP-induced platelet aggregation; details: Sus scrofa; procedure, shortened: as §1
[6] = Antiplatelet aggregatory activity in pig […] assessed as inhibition of arachidonic acid-induced platelet aggregation; details: Sus scrofa; procedure, shortened: as §1
Rattus norvegicus [7] = test: Antithrombotic activity in Wistar rat assessed as reduction of wet thrombus weight at 5 umol/kg, iv after 15 mins; procedure, shortened: as §2
Rattus norvegicus [8] = organism: Rattus norvegicus; test: Ratio of compound antithrombotic potency to aspirin antithrombotic potency in Wistar rat assessed as reduction of wet thrombus weight

| SMILES | pIC50 [2] | pIC50 [3] | pIC50 [5] | pIC50 [6] | Activity (Rattus norvegicus [1]) [mg] | Activity (Rattus norvegicus [4]) [mg] | Activity (Rattus norvegicus [7]) [mg] | Ratio (Rattus norvegicus [8]) |
| --- | --- | --- | --- | --- | --- | --- | --- | --- |
| O=C(O)[C@@H]1Cc2ccccc2CN1 | 6.06 | 6.02 | 6.26 | 6.34 | 23.88 | 21.52 |  |  |
| C[C@H](N)C(=O)N1Cc2ccccc2C[C@H]1C(=O)O (H-Ala-[Tic]-OH) | 6.13 | 6.02 | 6.19 | 6.34 |  |  | 20.3 |  |
| NC(=O)C[C@H](N)C(=O)N1Cc2ccccc2C[C@H]1C(=O)O (H-Asn-[Tic]-OH) | 6.31 | 6.44 | 6.27 | 6.37 |  |  | 22.66 |  |
| N[C@@H](CC(=O)O)C(=O)N1Cc2ccccc2C[C@H]1C(=O)O (H-Asp-[Tic]-OH) |  | 6.42 | 6.46 | 6.46 |  |  | 20.3 |  |
| N[C@@H](CCC(=O)O)C(=O)N1Cc2ccccc2C[C@H]1C(=O)O (H-Glu-[Tic]-OH) | 6.23 | 6.26 | 6.31 | 6.43 |  |  | 20.87 |  |
| NCC(=O)N1Cc2ccccc2C[C@H]1C(=O)O (H-Gly-[Tic]-OH) | 6.12 | 6.06 | 6.44 | 6.36 |  |  | 21.17 |  |
| CC(C)C[C@H](N)C(=O)N1Cc2ccccc2C[C@H]1C(=O)O (H-Leu-[Tic]-OH) | 6.14 | 6.05 | 6.47 | 6.24 |  |  | 19.12 |  |
| N[C@@H](Cc1ccccc1)C(=O)N1Cc2ccccc2C[C@H]1C(=O)O (H-Phe-[Tic]-OH) | 6.07 |  | 6.43 | 6.18 |  |  | 22.23 |  |
| O=C(O)[C@@H]1Cc2ccccc2CN1C(=O)[C@@H]1CCCN1 (H-Pro-[Tic]-OH) | 6.23 |  | 6.43 | 6.28 |  |  | 21.09 |  |
| N[C@@H](Cc1ccc(O)cc1)C(=O)N1Cc2ccccc2C[C@H]1C(=O)O (H-Tyr-[Tic]-OH) | 6.13 | 6.18 |  | 6.27 |  |  | 20.92 |  |
| CC(C)[C@H](N)C(=O)N1Cc2ccccc2C[C@H]1C(=O)O (H-Val-[Tic]-OH) | 6.19 | 6.20 | 6.41 | 6.37 |  |  | 20.12 |  |
| C[C@H](NC(=O)[C@@H]1Cc2ccccc2CN1)C(=O)O (H-[Tic]-Ala-OH) | 6.31 | 6.45 | 6.46 | 6.98 |  |  | 21.4 | >30 |
| NC(=O)C[C@H](NC(=O)[C@@H]1Cc2ccccc2CN1)C(=O)O (H-[Tic]-Asn-OH) | 6.26 | 6.82 | 6.33 | 6.78 |  |  | 20.24 | >30 |
| O=C(O)C[C@H](NC(=O)[C@@H]1Cc2ccccc2CN1)C(=O)O (H-[Tic]-Asp-OH) | 6.80 | 6.20 | 6.48 | 6.41 |  |  | 21.67 | >30 |
| O=C(O)CC[C@H](NC(=O)[C@@H]1Cc2ccccc2CN1)C(=O)O (H-[Tic]-Glu-OH) | 6.26 | 6.75 | 6.32 | 6.45 |  |  | 19.69 | >30 |
| O=C(O)CNC(=O)[C@@H]1Cc2ccccc2CN1 (H-[Tic]-Gly-OH) | 6.51 | 6.10 | 6.30 | 6.97 |  |  | 20.24 | >30 |
| O=C(O)[C@H](Cc1c[nH]cn1)NC(=O)[C@@H]1Cc2ccccc2CN1 (H-[Tic]-His-OH) | 6.43 | 6.14 | 6.18 | 6.31 |  |  | 20.86 | >30 |
| CC[C@H](C)[C@H](NC(=O)[C@@H]1Cc2ccccc2CN1)C(=O)O (H-[Tic]-Ile-OH) | 6.18 | 6.03 | 6.27 | 6.35 |  |  | 20.03 | >30 |
| CC(C)C[C@H](NC(=O)[C@@H]1Cc2ccccc2CN1)C(=O)O (H-[Tic]-Leu-OH) | 6.34 | 5.79 | 6.32 | 6.54 |  |  | 20.23 | >30 |
| O=C(O)[C@@H]1CCCN1C(=O)[C@@H]1Cc2ccccc2CN1 (H-[Tic]-Pro-OH) | 6.73 | 5.85 | 6.44 | 6.99 |  |  | 20.25 | >30 |
| O=C(O)[C@H](CO)NC(=O)[C@@H]1Cc2ccccc2CN1 (H-[Tic]-Ser-OH) | 6.08 | 6.03 | 6.41 | 6.38 |  |  | 23.58 | >30 |
| O=C(O)[C@H](Cc1ccc(O)cc1)NC(=O)[C@@H]1Cc2ccccc2CN1 (H-[Tic]-Tyr-OH) | 6.01 | 5.94 | 6.32 | 6.41 |  |  | 19.31 | >30 |
| CC(C)[C@H](NC(=O)[C@@H]1Cc2ccccc2CN1)C(=O)O (H-[Tic]-Val-OH) | 6.70 | 6.03 | 6.42 | 6.41 |  |  | 19.2 | >30 |
| CC(=O)Oc1ccccc1C(=O)O [ASPIRIN] |  |  |  |  |  | 27.6 |  |  |

More lines, in order of rising pIC50 [5], values ahead:

| pIC50 [2] | pIC50 [3] | pIC50 [5] | pIC50 [6] | SMILES | Activity (Rattus norvegicus [1]) [mg] | Activity (Rattus norvegicus [4]) [mg] | Activity (Rattus norvegicus [7]) [mg] | Ratio (Rattus norvegicus [8]) |
| --- | --- | --- | --- | --- | --- | --- | --- | --- |
| 6.16 | 6.17 | 6.49 | 6.45 | N[C@@H](Cc1c[nH]cn1)C(=O)N1Cc2ccccc2C[C@H]1C(=O)O (H-His-[Tic]-OH) |  |  | 21.78 |  |
| 6.08 | 6.33 | 6.49 | 6.28 | NCCCC[C@H](N)C(=O)N1Cc2ccccc2C[C@H]1C(=O)O (H-Lys-[Tic]-OH) |  |  | 21.31 |  |
| 6.17 | 6.08 | 6.50 | 6.62 | CC[C@H](C)[C@H](N)C(=O)N1Cc2ccccc2C[C@H]1C(=O)O (H-Ile-[Tic]-OH) |  |  | 21.14 |  |
| 6.26 | 6.41 | 6.52 | 6.39 | NC(=O)CC[C@H](N)C(=O)N1Cc2ccccc2C[C@H]1C(=O)O (H-Gln-[Tic]-OH) |  |  | 21.3 |  |
|  | 6.39 | 6.58 | 6.42 | CSCC[C@H](N)C(=O)N1Cc2ccccc2C[C@H]1C(=O)O (H-Met-[Tic]-OH) |  |  | 19.56 |  |
| 6.06 | 6.39 | 6.62 | 6.67 | C[C@@H](O)[C@H](N)C(=O)N1Cc2ccccc2C[C@H]1C(=O)O (H-Thr-[Tic]-OH) |  |  | 20.73 |  |
| 6.03 | 6.86 | 6.63 | 6.31 | NC(=O)CC[C@H](NC(=O)[C@@H]1Cc2ccccc2CN1)C(=O)O (H-[Tic]-Gln-OH) |  |  | 22.08 | >30 |
| 6.41 | 6.11 | 6.64 | 6.34 | O=C(O)[C@H](CS)NC(=O)[C@@H]1Cc2ccccc2CN1 (H-[Tic]-Cys-OH) |  |  | 20.91 | >30 |
| 6.51 | 6.42 | 6.64 | 6.72 | CSCC[C@H](NC(=O)[C@@H]1Cc2ccccc2CN1)C(=O)O (H-[Tic]-Met-OH) |  |  | 21.74 | >30 |
| 6.25 | 6.29 | 6.68 | 6.53 | N=C(N)NCCC[C@H](N)C(=O)N1Cc2ccccc2C[C@H]1C(=O)O (H-Arg-[Tic]-OH) |  |  | 20.06 |  |
| 6.13 | 5.98 | 6.71 | 6.56 | NCCCC[C@H](NC(=O)[C@@H]1Cc2ccccc2CN1)C(=O)O (H-[Tic]-Lys-OH) |  |  | 21.28 | >30 |
| 6.47 | 6.66 | 6.73 | 6.26 | O=C(O)[C@H](Cc1ccccc1)NC(=O)[C@@H]1Cc2ccccc2CN1 (H-[Tic]-Phe-OH) |  |  | 19.11 | >30 |
| 6.12 | 6.23 | 6.79 | 6.38 | C[C@@H](O)[C@H](NC(=O)[C@@H]1Cc2ccccc2CN1)C(=O)O (H-[Tic]-Thr-OH) |  |  | 21.25 | >30 |
| 6.63 | 6.18 | 6.92 | 6.43 | O=C(O)[C@H](Cc1c[nH]c2ccccc12)NC(=O)[C@@H]1Cc2ccccc2CN1 (H-[Tic]-Trp-OH) |  |  | 21.3 | >30 |
| 6.30 | 6.57 | 6.99 | 6.24 | N[C@@H](CO)C(=O)N1Cc2ccccc2C[C@H]1C(=O)O (H-Ser-[Tic]-OH) |  |  | 18 |  |
